Measurements reported in ChEMBL document CHEMBL4689842, “EUbOPEN Chemogenomics Library wave 1” (2021).

Legend:
HEK-293T = assay: Multiplex assay against HEK293T; format: toxicity, cell-based; settings: human;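 on Population Tubulin-Different-Phenotype (%): share of the cells with healthy nuclei that show this phenotype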
Summary of the method: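 Cells were classed with CellPathfinder machine-learning gating, first as Hoechst high-intensity objects or normal cells, then (normal cells) as healthy, pyknosed or fragmented nuclei, and finally (pyknosed cells) as mitotic or apoptotic. Staining of live cells at seeding used Hoechst33342, BioTracker Green Microtubule Cytoskeleton Dye, MitoTracker Red and Annexin V Alexa Fluor 680, with imaging on a CQ1 microscope at 37°C and 5% CO2 after compound addition. Tubulin, mitochondrial-mass and membrane-permeability phenotypes are per cents of healthy-nucleus cells.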

Fibroblast = assay: Incucyte cell viability with human fibroblast; format: toxicity, cell-based; settings: 10 µM, compound concentration 10 uM; further: filed as whole numbers so only -1 and 0 and 1 occur
[1] = 12 h, 1 µM, compound concentration 1 uM, replicate 1
[2] = 12 h, 1 µM, compound concentration 1 uM, replicate 2
[3] = 12 h, 10 µM, compound concentration 10 uM, replicate 1
[4] = 12 h, 10 µM, compound concentration 10 uM, replicate 2
[5] = 24 h, 1 µM, compound concentration 1 uM, replicate 1
[6] = 24 h, 1 µM, compound concentration 1 uM, replicate 2
[7] = 24 h, 10 µM, compound concentration 10 uM, replicate 1
[8] = 24 h, 10 µM, compound concentration 10 uM, replicate 2
[9] = 48 h, 1 µM, compound concentration 1 uM, replicate 1
[10] = 48 h, 1 µM, compound concentration 1 uM, replicate 2
[11] = 48 h, 10 µM, compound concentration 10 uM, replicate 1
[12] = 48 h, 10 µM, compound concentration 10 uM, replicate 2

SMILES: Cc1cc2c(cc1N1C(=O)c3cccc4c(CCCO)ccc(c34)C1=O)n(C)c(=O)n2C
- Population Apoptotic (%) (HEK-293T; [1]): 38%
- Population Fragmented Nuclei (%) (HEK-293T; [1]): 14%
- Population Healthy Nuclei (%) (HEK-293T; [1]): 44%
- Population Hoechst High Intensity Objects (%) (HEK-293T; [1]): 16%
- Population Membrane Permeable-Phenotype (%) (HEK-293T; [1]): 4%
- Population Mitochondria Different-Phenotype (%) (HEK-293T; [1]): 77%
- Population Mitotic Cells (%) (HEK-293T; [1]): 61%
- Population Normal (%) (HEK-293T; [1]): 83%
- Population Pyknosed Nuclei (%) (HEK-293T; [1]): 41%
- Population Tubulin-Different-Phenotype (%) (HEK-293T; [1]): 47%
- Total Cell Count (HEK-293T; [1]): 307
- Population Apoptotic (%) (HEK-293T; [2]): 12%
- Population Fragmented Nuclei (%) (HEK-293T; [2]): 5%
- Population Healthy Nuclei (%) (HEK-293T; [2]): 50%
- Population Hoechst High Intensity Objects (%) (HEK-293T; [2]): 6%
- Population Membrane Permeable-Phenotype (%) (HEK-293T; [2]): 5%
- Population Mitochondria Different-Phenotype (%) (HEK-293T; [2]): 15%
- Population Mitotic Cells (%) (HEK-293T; [2]): 87%
- Population Normal (%) (HEK-293T; [2]): 93%
- Population Pyknosed Nuclei (%) (HEK-293T; [2]): 44%
- Population Tubulin-Different-Phenotype (%) (HEK-293T; [2]): 22%
- Total Cell Count (HEK-293T; [2]): 170
- Population Apoptotic (%) (HEK-293T; [3]): 53%
- Population Fragmented Nuclei (%) (HEK-293T; [3]): 7%
- Population Healthy Nuclei (%) (HEK-293T; [3]): 43%
- Population Hoechst High Intensity Objects (%) (HEK-293T; [3]): 9%
- Population Membrane Permeable-Phenotype (%) (HEK-293T; [3]): 10%
- Population Mitochondria Different-Phenotype (%) (HEK-293T; [3]): 92%
- Population Mitotic Cells (%) (HEK-293T; [3]): 46%
- Population Normal (%) (HEK-293T; [3]): 90%
- Population Pyknosed Nuclei (%) (HEK-293T; [3]): 48%
- Population Tubulin-Different-Phenotype (%) (HEK-293T; [3]): 94%
- Total Cell Count (HEK-293T; [3]): 302
- Population Apoptotic (%) (HEK-293T; [4]): 38%
- Population Fragmented Nuclei (%) (HEK-293T; [4]): 2%
- Population Healthy Nuclei (%) (HEK-293T; [4]): 45%
- Population Hoechst High Intensity Objects (%) (HEK-293T; [4]): 4%
- Population Membrane Permeable-Phenotype (%) (HEK-293T; [4]): 11%
- Population Mitochondria Different-Phenotype (%) (HEK-293T; [4]): 82%
- Population Mitotic Cells (%) (HEK-293T; [4]): 61%
- Population Normal (%) (HEK-293T; [4]): 95%
- Population Pyknosed Nuclei (%) (HEK-293T; [4]): 51%
- Population Tubulin-Different-Phenotype (%) (HEK-293T; [4]): 96%
- Total Cell Count (HEK-293T; [4]): 359
- Population Apoptotic (%) (HEK-293T; [5]): 50%
- Population Fragmented Nuclei (%) (HEK-293T; [5]): 13%
- Population Healthy Nuclei (%) (HEK-293T; [5]): 44%
- Population Hoechst High Intensity Objects (%) (HEK-293T; [5]): 12%
- Population Membrane Permeable-Phenotype (%) (HEK-293T; [5]): 4%
- Population Mitochondria Different-Phenotype (%) (HEK-293T; [5]): 61%
- Population Mitotic Cells (%) (HEK-293T; [5]): 49%
- Population Normal (%) (HEK-293T; [5]): 87%
- Population Pyknosed Nuclei (%) (HEK-293T; [5]): 41%
- Population Tubulin-Different-Phenotype (%) (HEK-293T; [5]): 44%
- Total Cell Count (HEK-293T; [5]): 295
- Population Apoptotic (%) (HEK-293T; [6]): 13%
- Population Fragmented Nuclei (%) (HEK-293T; [6]): 5%
- Population Healthy Nuclei (%) (HEK-293T; [6]): 75%
- Population Hoechst High Intensity Objects (%) (HEK-293T; [6]): 2%
- Population Membrane Permeable-Phenotype (%) (HEK-293T; [6]): 9%
- Population Mitochondria Different-Phenotype (%) (HEK-293T; [6]): 11%
- Population Mitotic Cells (%) (HEK-293T; [6]): 86%
- Population Normal (%) (HEK-293T; [6]): 97%
- Population Pyknosed Nuclei (%) (HEK-293T; [6]): 18%
- Population Tubulin-Different-Phenotype (%) (HEK-293T; [6]): 22%
- Total Cell Count (HEK-293T; [6]): 194
- Population Apoptotic (%) (HEK-293T; [7]): 63%
- Population Fragmented Nuclei (%) (HEK-293T; [7]): 12%
- Population Healthy Nuclei (%) (HEK-293T; [7]): 54%
- Population Hoechst High Intensity Objects (%) (HEK-293T; [7]): 11%
- Population Membrane Permeable-Phenotype (%) (HEK-293T; [7]): 6%
- Population Mitochondria Different-Phenotype (%) (HEK-293T; [7]): 87%
- Population Mitotic Cells (%) (HEK-293T; [7]): 36%
- Population Normal (%) (HEK-293T; [7]): 88%
- Population Pyknosed Nuclei (%) (HEK-293T; [7]): 32%
- Population Tubulin-Different-Phenotype (%) (HEK-293T; [7]): 91%
- Total Cell Count (HEK-293T; [7]): 306
- Population Apoptotic (%) (HEK-293T; [8]): 47%
- Population Fragmented Nuclei (%) (HEK-293T; [8]): 5%
- Population Healthy Nuclei (%) (HEK-293T; [8]): 63%
- Population Hoechst High Intensity Objects (%) (HEK-293T; [8]): 3%
- Population Membrane Permeable-Phenotype (%) (HEK-293T; [8]): 3%
- Population Mitochondria Different-Phenotype (%) (HEK-293T; [8]): 71%
- Population Mitotic Cells (%) (HEK-293T; [8]): 52%
- Population Normal (%) (HEK-293T; [8]): 96%
- Population Pyknosed Nuclei (%) (HEK-293T; [8]): 30%
- Population Tubulin-Different-Phenotype (%) (HEK-293T; [8]): 90%
- Total Cell Count (HEK-293T; [8]): 377
- Population Apoptotic (%) (HEK-293T; [9]): 47%
- Population Fragmented Nuclei (%) (HEK-293T; [9]): 22%
- Population Healthy Nuclei (%) (HEK-293T; [9]): 28%
- Population Hoechst High Intensity Objects (%) (HEK-293T; [9]): 14%
- Population Membrane Permeable-Phenotype (%) (HEK-293T; [9]): 2%
- Population Mitochondria Different-Phenotype (%) (HEK-293T; [9]): 33%
- Population Mitotic Cells (%) (HEK-293T; [9]): 52%
- Population Normal (%) (HEK-293T; [9]): 85%
- Population Pyknosed Nuclei (%) (HEK-293T; [9]): 49%
- Population Tubulin-Different-Phenotype (%) (HEK-293T; [9]): 29%
- Total Cell Count (HEK-293T; [9]): 321
- Population Apoptotic (%) (HEK-293T; [10]): 33%
- Population Fragmented Nuclei (%) (HEK-293T; [10]): 14%
- Population Healthy Nuclei (%) (HEK-293T; [10]): 79%
- Population Hoechst High Intensity Objects (%) (HEK-293T; [10]): 2%
- Population Membrane Permeable-Phenotype (%) (HEK-293T; [10]): 10%
- Population Mitochondria Different-Phenotype (%) (HEK-293T; [10]): 7%
- Population Mitotic Cells (%) (HEK-293T; [10]): 66%
- Population Normal (%) (HEK-293T; [10]): 97%
- Population Pyknosed Nuclei (%) (HEK-293T; [10]): 5%
- Population Tubulin-Different-Phenotype (%) (HEK-293T; [10]): 22%
- Total Cell Count (HEK-293T; [10]): 270
- Population Apoptotic (%) (HEK-293T; [11]): 75%
- Population Fragmented Nuclei (%) (HEK-293T; [11]): 19%
- Population Healthy Nuclei (%) (HEK-293T; [11]): 64%
- Population Hoechst High Intensity Objects (%) (HEK-293T; [11]): 8%
- Population Membrane Permeable-Phenotype (%) (HEK-293T; [11]): 5%
- Population Mitochondria Different-Phenotype (%) (HEK-293T; [11]): 59%
- Population Mitotic Cells (%) (HEK-293T; [11]): 25%
- Population Normal (%) (HEK-293T; [11]): 91%
- Population Pyknosed Nuclei (%) (HEK-293T; [11]): 16%
- Population Tubulin-Different-Phenotype (%) (HEK-293T; [11]): 71%
- Total Cell Count (HEK-293T; [11]): 323
- Population Apoptotic (%) (HEK-293T; [12]): 57%
- Population Fragmented Nuclei (%) (HEK-293T; [12]): 15%
- Population Healthy Nuclei (%) (HEK-293T; [12]): 75%
- Population Hoechst High Intensity Objects (%) (HEK-293T; [12]): 3%
- Population Membrane Permeable-Phenotype (%) (HEK-293T; [12]): 3%
- Population Mitochondria Different-Phenotype (%) (HEK-293T; [12]): 41%
- Population Mitotic Cells (%) (HEK-293T; [12]): 42%
- Population Normal (%) (HEK-293T; [12]): 96%
- Population Pyknosed Nuclei (%) (HEK-293T; [12]): 9%
- Population Tubulin-Different-Phenotype (%) (HEK-293T; [12]): 79%
- Total Cell Count (HEK-293T; [12]): 482
- Growth Rate (Fibroblast; 0 h, replicate number 2, timepoint 0 hours): 0
- Growth Rate (Fibroblast; 6 h, replicate number 1, timepoint 6 hours): 0
- Growth Rate (Fibroblast; 6 h, replicate number 2, timepoint 6 hours): 1
- Growth Rate (Fibroblast; 12 h, replicate number 1, timepoint 12 hours): 0
- Growth Rate (Fibroblast; 12 h, replicate number 2, timepoint 12 hours): 1
- Growth Rate (Fibroblast; 18 h, replicate number 1, timepoint 18 hours): 0
- Growth Rate (Fibroblast; 18 h, replicate number 2, timepoint 18 hours): 1
- Growth Rate (Fibroblast; 24 h, replicate number 1, timepoint 24 hours): 0
- Growth Rate (Fibroblast; 24 h, replicate number 2, timepoint 24 hours): 1
